Experimental data from different studies.
Each line is one published result; the experiments were not run side by side.

SMILES	assay	system	conditions	measurement	result
CCOC(=O)[C@@]12C[C@@H]1[C@@H](n1ccc3c(NC)nc(C#Cc4ccc(Cl)s4)nc31)[C@H](O)[C@@H]2O	–	male Sprague-Dawley rat, plasma	oral, 10 mg/kg, 4 h	concentration	23.5 ng/mL
Oc1c(Br)cc(Cl)c2cccnc12	–	Sprague-Dawley rat, plasma	intravenous, 2 mg/kg	half-life	534 min
CCOC(=O)C1=C(C)N/C(=C/c2cc(C)n(-c3ccc(CN4CCCCC4)cc3)c2C)C1=O	metabolic stability	mouse, liver microsomes	1 µM	half-life	29 min
COc1cc2c3c(n(CCCN4CCOCC4)c(=O)c2cc1OC)-c1cc2c(cc1C3=O)OCO2	–	male Fischer 344 rat, plasma	intravenous, 12 mg/m², single dose	half-life	126 min
Cc1noc(C)c1Cn1cc(N2C(=O)CN(Cc3cccc(O)c3)C2=O)cn1	–	male Sprague-Dawley rat, plasma	oral, 10 mg/kg, 4 h	concentration	2.72 ng/mL
CC1=C(C(=O)OC(C)(C)C)C(=O)/C(=C\c2cc(C)n(-c3ccccc3C(F)(F)F)c2C)N1	metabolic stability	mouse, liver microsomes	1 µM	half-life	20 min
COc1cccc(-c2n[nH]c(SCc3ccccn3)n2)c1OC	–	female Sprague-Dawley rat, plasma	oral, 100 mg/kg, 1 h, single dose	concentration	62200 ng/mL
CCc1cc(C(=O)NC)c2nccc(N3CCc4c(cc(Cn5ccnc5)cc4-c4cn(C)nc4C(F)(F)F)C3=O)c2c1	–	male Sprague-Dawley rat, plasma	oral, 50 mg/kg	half-life	36 min
COc1ccc2c(=O)n(C)c(-c3ccccc3)nc2c1	–	male Sprague-Dawley rat, lung	oral, 30 mg/kg, 30 min, single dose	concentration	27.5 ng/g
CCc1cc(-c2noc(-c3cc(OC)nc(C4CCCC4)c3)n2)cc(C)c1OC[C@@H](O)CO	–	Wistar rat, plasma	oral, 0.1 mg/kg, 3 h, single dose	concentration	6.2 ng/mL
